Laboratory results: ChEMBL document CHEMBL4049418, “6-OH-Phenanthroquinolizidine Alkaloid and Its Derivatives Exert Potent Anticancer Activity by Delaying S Phase Progression” (J Med Chem, 2017)
Active and inactive are the calls of the source. The rule behind the calls is not given here.

Columns and labels:
[1] = Resistance factor, ratio of IC50 for human K562/ADR cells to IC50 for human K562 cells; assay type: functional
Method in brief: (§1)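 72 h treatment in triplicate; suspended lines (HL-60, K-562, K562/ADR, HL-60/MX2) read by MTT (4 h, SDS/isobutanol/HCl solubilization, 570 nm); adherent KB and KB/VCR (MEM, 10% FBS) by SRB after TCA fixation (540 nm); IC₅₀ by four-parameter logistic fit, mean of ≥3 independent experiments.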

Bel-7402 [2] = assay: Induction of apoptosis in human Bel7402 cells assessed as late apoptotic cells at 10 nM after 72 hrs by Annexin V/propidium iodide staining based flow cytometric analysis (reference value: 3.6%); assay type: functional
Method in brief: (§2)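 BEL-7402 cells (3 × 10⁵ per well, 6-well plates) exposed for 72 h. Harvested, PBS-washed, resuspended in cold binding buffer with annexin V–FITC and PI, and stained 15 min in the dark at room temperature. Early apoptotic, late apoptotic and necrotic fractions quantified by flow cytometry.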

Bel-7402 [3] = assay: Antiproliferative activity against human Bel7402 cells assessed as reduction in viability after 72 hrs by SRB assay; assay type: functional, cell-based; conditions: Bel-7402, 72 h
Method in brief: (§3)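 Cells seeded and dosed in triplicate for 72 h. Suspension lines (HL-60, K-562, K562/ADR, HL-60/MX2) were read by MTT: 5 mg/mL MTT stock added, 4 h at 37 °C, formazan dissolved in 10% SDS/5% isobutanol/10 mM HCl, A570. Adherent lines were read by SRB: fixed with cold 10% TCA, stained with 0.4% SRB in 1% acetic acid, A540. IC50 from four-parameter logistic fit; mean of ≥3 independent experiments.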

Bel-7402 [4] = assay: Induction of apoptosis in human Bel7402 cells assessed as necrotic cells at 0.1 uM after 72 hrs by Annexin V/propidium iodide staining based flow cytometric analysis (reference value: 0.38%); assay type: functional; method in brief: as §2
Bel-7402 [5] = assay: Cell cycle arrest in human Bel7402 cells assessed as delay in progression of S-phase to G2-phase at 1 to 3 nM pre-treated with aphidicolin for 16 hrs followed by compound addition measured after 4 hrs by propidium iodide staining-based flow cytometric method; assay type: functional
Method in brief: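 Exponentially growing cells synchronized in early S phase with 0.2 μg/mL aphidicolin for 16 h. Cells released into fresh medium with or without compound for set times. Ethanol-fixed, stained with PI/RNase, and cell cycle distribution read by flow cytometry. Representative of three independent experiments.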

U-118-MG = assay: Antiproliferative activity against human U118MG cells after 72 hrs by SRB assay; assay type: functional, cell-based; conditions: pooled result: one value given for 25 cell lines, strains, targets or settings
Method in brief: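 Adherent cells seeded in 96-well plates and exposed in triplicate to compound for 72 h at 37 °C, humidified. Fixed with 10% ice-cold trichloroacetic acid, stained with 0.4% sulforhodamine B in 1% acetic acid, and absorbance read at 540 nm. IC50 fitted by four-parameter logistic; mean of at least three independent experiments.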

Bel-7402 [6] = assay: Induction of DNA damage in human Bel7402 cells assessed as increase in gamma-H2AX levels at 1 to 100 nM after 1 hr by Western blot analysis; assay type: functional, cell-based
Method in brief: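 BEL-7402 cells (1.5 × 10⁵ per well, 12-well plates) exposed to compounds for 1 h. Phospho-Chk1 Ser345, phospho-Chk2 Thr68 and γH2AX detected by Western blot. Camptothecin at 1 μM served as the DNA-damage reference.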

A549 = assay: Antiproliferative activity against human A549 cells assessed as reduction in viability after 72 hrs by SRB assay; assay type: functional, cell-based; conditions: A549, 72 h; method in brief: as §3
K562/Adr = assay: Antiproliferative activity against human K562/ADR cells after 72 hrs by MTT assay; assay type: functional, cell-based; method in brief: as §3
HL-60 = assay: Antiproliferative activity against human HL60 cells after 72 hrs by MTT assay; assay type: functional, cell-based; conditions: HL-60, 72 h; method in brief: as §3
Bel-7402 [7] = assay: Inhibition of DNA synthesis in human Bel7402 cells assessed as BrdU incorporation at 0.1 uM preincubated for 1 hr followed by BrdU addition for 30 mins by FITC/propidium iodide staining based flow cytometry (reference value: 35.5%); assay type: functional; design: scale not given: the % may be the effect or the level left
Method in brief: (§4)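 BEL-7402 cells (3 × 10⁵ per well) exposed to compounds 1 h, then labeled with 10 μM BrdU for 30 min; trypsinized, fixed in 70% ethanol at −20 °C ≥1 h, 2 N HCl 20 min, neutralized with 0.1 M borate, stained with anti-BrdU-FITC plus PI 30 min; BrdU-positive cells quantified by flow cytometry; three independent experiments, mean + SD.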

K562 = assay: Antiproliferative activity against human K562 cells after 72 hrs by MTT assay; assay type: functional, cell-based; conditions: K562, 72 h; method in brief: as §3
[8] = Resistance factor, ratio of IC50 for human HL60/MX2 cells to IC50 for human HL60 cells; assay type: functional; method in brief: as §1
[9] = Antiproliferative activity against human KB/VCR cells after 72 hrs by SRB assay; assay type: functional, cell-based; method in brief: as §3
Bel-7402 [10] = assay: Induction of apoptosis in human Bel7402 cells assessed as viable cells at 0.1 uM after 72 hrs by Annexin V/propidium iodide staining based flow cytometric analysis (reference value: 92.4%); assay type: functional; conditions: Bel-7402, 72 h, read-out: Activity
[11] = Resistance factor, ratio of IC50 for human KB/VCR cells to IC50 for human KB cells; assay type: functional; method in brief: as §1
KB = assay: Antiproliferative activity against human KB cells after 72 hrs by SRB assay; assay type: functional, cell-based; method in brief: as §3
Bel-7402 [12] = assay: Induction of apoptosis in human Bel7402 cells assessed as late apoptotic cells at 0.1 uM after 72 hrs by Annexin V/propidium iodide staining based flow cytometric analysis (reference value: 3.6%); assay type: functional; method in brief: as §2
HL60/MX2 = assay: Antiproliferative activity against human HL60/MX2 cells after 72 hrs by MTT assay; assay type: functional, cell-based; conditions: HL60/MX2, 72 h; method in brief: as §3
Bel-7402 [13] = assay: Induction of apoptosis in human Bel7402 cells assessed as early apoptotic cells at 0.1 uM after 72 hrs by Annexin V/propidium iodide staining based flow cytometric analysis (reference value: 3.66%); assay type: functional; method in brief: as §2
Bel-7402 [14] = assay: Induction of apoptosis in human Bel7402 cells assessed as early apoptotic cells at 10 nM after 72 hrs by Annexin V/propidium iodide staining based flow cytometric analysis (reference value: 3.66%); assay type: functional; method in brief: as §2
Bel-7402 [15] = assay: Inhibition of DNA synthesis in human Bel7402 cells assessed as reduction in BrdU incorporation preincubated for 1 hr followed by BrdU addition for 30 mins by FITC/propidium iodide staining based flow cytometry; assay type: functional, cell-based; method in brief: as §4
Bel-7402 [16] = assay: Inhibition of DNA synthesis in human Bel7402 cells assessed as BrdU incorporation at 1 uM preincubated for 1 hr followed by BrdU addition for 30 mins by FITC/propidium iodide staining based flow cytometry (reference value: 35.5%); assay type: functional; design: scale not given: the % may be the effect or the level left; method in brief: as §4
Bel-7402 [17] = assay: Cell cycle arrest in human Bel7402 cells assessed as accumulation in S-phase at 0.012 to 1 uM after 24 hrs by propidium iodide staining-based flow cytometry; assay type: functional
Method in brief: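 BEL-7402 cells exposed for 24 h, then fixed in 70% ethanol at −20 °C for ≥1 h. Stained with 50 μg/mL propidium iodide plus 10 μg/mL RNase A for 30 min in the dark at room temperature. DNA content read by flow cytometry on ≥1.0 × 10⁴ cells per sample.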

Bel-7402 [18] = assay: Induction of apoptosis in human Bel7402 cells assessed as viable cells at 1 uM after 72 hrs by Annexin V/propidium iodide staining based flow cytometric analysis (reference value: 92.4%); assay type: functional; conditions: Bel-7402, 72 h, read-out: Activity

SMILES	Ratio IC50 [1]	IC50 (Bel-7402 [3]) [nM]	Activity (Bel-7402 [4]) [%]	IC50 (U-118-MG) [nM]	IC50 (A549) [nM]	IC50 (K562/Adr) [nM]	IC50 (HL-60) [nM]	Activity (Bel-7402 [7]) [%]	IC50 (K562) [nM]	Ratio IC50 [8]	IC50 [9] [nM]	viability at 0.1 µM (Bel-7402 [10]) [%]	Ratio IC50 [11]	IC50 (KB) [nM]	Activity (Bel-7402 [12]) [%]	IC50 (HL60/MX2) [nM]	Activity (Bel-7402 [13]) [%]	inhibition (Bel-7402 [15])	other results
COc1cc2c3c(c4ccc(O)cc4c2cc1OC)CN1CCCC[C@@H]1C3	1.2	1.7	2.57	2.1	0.7	2.6	1.8	4.83	2.2	0.9	1	72.4	0.8	1.2	19.8	1.7	5.16	Dose-dependent effect	Activity (Bel-7402 [2]): 14.2%; Activity (Bel-7402 [5]): Active; Activity (Bel-7402 [6]): inactive; Activity (Bel-7402 [14]): 3.93%
COc1cc2c3c(c4cc(OC)c(OC)cc4c2cc1OC)[C@H](O)[C@@H]1CCCN1C3	1.4	110	0.37	167	283	138	213	32.5	98.4	1.3	65.2	94.6	1.1	58.2	2.22	278	2.86	Dose-dependent effect	Activity (Bel-7402 [16]): 8.01%; Activity (Bel-7402 [17]): Active; viability at 1 µM (Bel-7402 [18]): 94.7%
